The species entered for one series is Homo sapiens. The series is described as follows: Selectivity index, ratio of IC50 for human recombinant monoamine oxidase-A to IC50 for human recombinant monoamine oxidase-B. The gist of the method: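 Selectivity for MAO-B, given as IC50(MAO-A)/IC50(MAO-B). Both IC50s came from recombinant human enzymes, with kynuramine oxidation to fluorescent […] read at ex 310 / em 400 nm in alkaline medium.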

Series [1] addresses T1, Amine oxidase [flavin-containing] B (Homo sapiens, UniProt P27338).
T1 sequence (P27338 whole entry): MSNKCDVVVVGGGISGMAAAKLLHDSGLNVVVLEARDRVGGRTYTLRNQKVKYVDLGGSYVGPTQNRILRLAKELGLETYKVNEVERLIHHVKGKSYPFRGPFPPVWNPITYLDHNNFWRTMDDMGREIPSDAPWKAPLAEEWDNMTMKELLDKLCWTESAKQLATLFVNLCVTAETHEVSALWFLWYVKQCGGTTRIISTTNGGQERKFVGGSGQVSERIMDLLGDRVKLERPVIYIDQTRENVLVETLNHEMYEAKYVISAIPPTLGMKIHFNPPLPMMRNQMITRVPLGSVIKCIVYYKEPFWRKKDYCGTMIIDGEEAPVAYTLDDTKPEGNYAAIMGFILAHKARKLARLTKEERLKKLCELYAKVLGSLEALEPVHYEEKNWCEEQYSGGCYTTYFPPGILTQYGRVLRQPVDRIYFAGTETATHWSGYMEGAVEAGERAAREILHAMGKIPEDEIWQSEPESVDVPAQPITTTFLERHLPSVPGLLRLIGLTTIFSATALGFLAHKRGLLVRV
Description: Inhibition of human recombinant monoamine oxidase-B assessed as kynuramine conversion to 6-hydroxyquinoline after 20 mins by fluorescence spectrophotometric analysis.

Series [2] addresses T2, Amine oxidase [flavin-containing] A (Homo sapiens, UniProt P21397).
T2 sequence (P21397 whole entry): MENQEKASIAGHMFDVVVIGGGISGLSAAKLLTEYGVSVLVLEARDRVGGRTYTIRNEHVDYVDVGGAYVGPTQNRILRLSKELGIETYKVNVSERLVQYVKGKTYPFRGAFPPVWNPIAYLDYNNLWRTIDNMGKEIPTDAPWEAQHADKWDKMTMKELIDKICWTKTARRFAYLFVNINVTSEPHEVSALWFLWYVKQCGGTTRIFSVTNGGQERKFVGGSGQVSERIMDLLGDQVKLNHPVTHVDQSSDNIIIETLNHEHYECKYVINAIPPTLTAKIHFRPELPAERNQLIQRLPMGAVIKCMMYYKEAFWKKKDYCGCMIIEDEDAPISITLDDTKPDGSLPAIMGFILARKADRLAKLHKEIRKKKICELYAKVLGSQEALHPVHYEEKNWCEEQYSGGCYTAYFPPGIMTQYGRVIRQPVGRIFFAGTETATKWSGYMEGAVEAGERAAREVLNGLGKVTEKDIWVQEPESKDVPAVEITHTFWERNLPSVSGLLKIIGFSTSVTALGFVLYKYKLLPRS
Description: Inhibition of human recombinant monoamine oxidase-A assessed as kynuramine conversion to […] after 20 mins by fluorescence spectrophotometric analysis.

In series [3] the target is T2, Amine oxidase [flavin-containing] A. Description: Competitive inhibition of human recombinant monoamine oxidase-A using kynuramine as substrate by Cheng and Prusoff equation analysis.
Series [4] has the same target. Description: Competitive inhibition of human recombinant monoamine oxidase-A using kynuramine as substrate by Lineweaver-Burk plot analysis. The method in brief:
(§1)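 Recombinant human MAO-A or MAO-B with kynuramine as substrate. Initial rates were recorded at 4 substrate concentrations, without inhibitor and with three inhibitor concentrations. Lineweaver–Burk (1/v vs 1/[S]) plots were built from these rates. Product […] was read by fluorescence in alkaline medium (ex 310 nm, em 400 nm).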

For series [5] the target is unchanged. Description: Reversible inhibition of human recombinant monoamine oxidase-A using kynuramine as substrate assessed as residual enzyme activity treated at 100 times IC50 preincubated for 30 mins prior to substrate addition followed by 100 fold dilution measured after 20 mins by fluorescence spectrophotometric analysis relative to control.
Series [6] has the same target. The series is described as follows: Reversible inhibition of human recombinant monoamine oxidase-A using kynuramine as substrate assessed as residual enzyme activity treated at 10 times IC50 preincubated for 30 mins prior to substrate addition followed by 100 fold dilution measured after 20 mins by fluorescence spectrophotometric analysis relative to control.
In series [7] the target is T1, Amine oxidase [flavin-containing] B. The series is described as follows: Inhibition of human recombinant monoamine oxidase-B assessed as kynuramine conversion to […] at 100 uM after 20 mins by fluorescence spectrophotometric analysis.
Series [8] shares this target. The series is described as follows: Ratio of phthalide IC50 to compound IC50 for human recombinant monoamine oxidase-B.
For series [9], the target named is T3, Amine oxidase [flavin-containing] B (Rattus norvegicus, UniProt P19643).
T3 sequence (P19643 whole entry): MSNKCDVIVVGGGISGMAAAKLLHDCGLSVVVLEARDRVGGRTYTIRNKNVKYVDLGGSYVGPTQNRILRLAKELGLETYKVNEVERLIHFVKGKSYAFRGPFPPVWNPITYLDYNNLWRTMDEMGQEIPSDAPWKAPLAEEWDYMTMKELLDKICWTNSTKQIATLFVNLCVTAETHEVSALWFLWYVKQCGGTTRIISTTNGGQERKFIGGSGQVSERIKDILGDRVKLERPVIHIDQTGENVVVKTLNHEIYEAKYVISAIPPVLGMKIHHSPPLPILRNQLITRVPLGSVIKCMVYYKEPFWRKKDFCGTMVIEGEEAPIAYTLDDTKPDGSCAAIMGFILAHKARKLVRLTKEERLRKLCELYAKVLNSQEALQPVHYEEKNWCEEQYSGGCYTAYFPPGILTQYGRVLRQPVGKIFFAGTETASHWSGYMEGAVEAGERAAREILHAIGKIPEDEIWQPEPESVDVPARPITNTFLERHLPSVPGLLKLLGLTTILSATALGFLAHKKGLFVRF
The series is described as follows: Inhibition of rat brain monoamine oxidase-B.

Series [10] deals with T2, Amine oxidase [flavin-containing] A. Description: Irreversible inhibition of human recombinant monoamine oxidase-A using kynuramine as substrate assessed as residual enzyme activity treated at 10 times IC50 preincubated for 30 mins prior to substrate addition followed by 100 fold dilution measured after 20 mins by fluorescence spectrophotometric analysis relative to control.

Series [11] addresses T1, Amine oxidase [flavin-containing] B. Description: Quasi-reversible inhibition of human recombinant monoamine oxidase-B using kynuramine as substrate treated at 10 to 100 times IC50 preincubated for 30 mins prior to substrate addition followed by 100 fold dilution measured after 20 mins by fluorescence spectrophotometric analysis.
For series [12] the target is unchanged. Description: Competitive inhibition of human recombinant monoamine oxidase-B using kynuramine as substrate by Morrison equation analysis.
The target is the same in series [13]. The series is described as follows: Competitive inhibition of human recombinant monoamine oxidase-B using kynuramine as substrate by Cheng and Prusoff equation analysis.
The target is the same in series [14]. The series is described as follows: Competitive inhibition of human recombinant monoamine oxidase-B using kynuramine as substrate by Lineweaver-Burk plot analysis. The gist of the method: as §1
Series [15] has the same target. The series is described as follows: Reversible inhibition of human recombinant monoamine oxidase-B using kynuramine as substrate assessed as residual enzyme activity treated at 100 times IC50 preincubated for 30 mins prior to substrate addition followed by 100 fold dilution measured after 20 mins by fluorescence spectrophotometric analysis relative to control.
Series [16] has the same target. The series is described as follows: Reversible inhibition of human recombinant monoamine oxidase-B using kynuramine as substrate assessed as residual enzyme activity treated at 10 times IC50 preincubated for 30 mins prior to substrate addition followed by 100 fold dilution measured after 20 mins by fluorescence spectrophotometric analysis relative to control.

pIC50, pKi: −log10 of the molar value.

Consider `O=C1OCc2ccc(OCCc3ccc(Cl)cc3)cc21`, for which the Ratio IC50 in the series listed under Homo sapiens is 10. Moreover, the pIC50 in series [1] is 7.32; in series [2], 6.30.

For `O=C1OCc2ccc(OCC3CCCCC3)cc21`, the Ratio IC50 in the series listed under Homo sapiens amounted to 16. Moreover, the pIC50 in series [1] is 7.92; in [2] it was 6.73.

On to `O=C1OCc2ccc(OCc3cccc(Br)c3)cc21`, for which, in the series listed under Homo sapiens, the Ratio IC50 was 180. Besides, the pIC50 was 8.46 in [1] and 6.20 in series [2].

For the molecule `O=C1OCc2ccc(OCCCc3ccccc3)cc21`, the pKi in series [3] is 7.60; in series [4], 7.21. Further, the Activity was determined as 45% in series [5] and 86% in series [6]. Also, the Ratio IC50 in the series filed under Homo sapiens was 16. Further, the pIC50 in series [1] was 8.21; in series [2], 7.02.

As for `O=C1OCc2ccc(OCCOc3ccc(Cl)cc3)cc21`, the Ratio IC50 in the series filed under Homo sapiens came out at 13. Also, the pIC50 is 7.96 in series [1] and 6.86 in series [2].

`O=C1OCc2ccc(OCCOc3ccc(Br)cc3)cc21`: the Ratio IC50 in the series filed under Homo sapiens came to 20. Besides, the pIC50 in series [1] was 7.92; in [2] it was 6.62.

Turning to `Cc1ccc(COc2ccc3c(c2)C(=O)OC3)cc1`, the Ratio IC50 in the series filed under Homo sapiens stood at 118. Moreover, the pIC50 in [1] was 8.05; in series [2] it was 5.97.

For `O=C1OCc2ccc(OCc3ccc(Cl)cc3)cc21`, the Ratio IC50 in the series filed under Homo sapiens worked out at 61. Moreover, the pIC50 is 8.55 in series [1] and 6.76 in series [2].

For `O=C1OCc2ccc(OCCOc3ccc(F)cc3)cc21`, in the series filed under Homo sapiens, the Ratio IC50 amounted to 43. Also, the pIC50 in [1] is 8.13; in series [2], 6.49.

For `O=C1OCc2ccccc21`, the Ratio IC50 in the series listed under Homo sapiens worked out at 1.6. Besides, the pIC50 is 4.54 in series [1] and 4.35 in [2].

For `Cc1ccc(CCOc2ccc3c(c2)C(=O)OC3)cc1`, the Ratio IC50 in the series listed under Homo sapiens worked out at 90. The pIC50 in [1] was 7.09; in series [2], 5.13.

Take `O=C1OCc2ccc(NCc3ccccc3)cc21`: the “inhibition (INH)” value in series [7] was “Not Active”. Also, the pIC50 in series [2] is 4.22.

Consider `O=C1OCc2ccc(OCc3ccc(I)cc3)cc21`, for which the Ratio IC50 in the series filed under Homo sapiens stood at 189. The pIC50 is 8.74 in [1] and 6.46 in series [2].

In the case of `O=C1OCc2ccc(OCc3ccccc3)cc21`, the “Ratio IC50” value stood at 1000 in [8] and 50 in the series filed under Homo sapiens. The pIC50 in [1] was 7.62; in series [2], 5.92; in [9], 6.64.

As for `C#CCN(C)Cc1ccccc1` [PARGYLINE], the Activity in series [10] was 1%.

For the molecule `O=C1OCc2ccc(OCCOc3ccccc3)cc21`, the Ratio IC50 in the series listed under Homo sapiens amounted to 106. The figures for the pIC50 in series [1] and in [2] were 7.74 and 5.72, respectively.

Turning to `O=C1OCc2ccc(OCc3ccc(Br)cc3)cc21`, the Ratio IC50 in the series filed under Homo sapiens is 96. In addition, the values for the pIC50 in series [1] and in series [2] were 8.62 and 6.64, respectively.

With `O=C1OCc2ccc(OCCc3ccc(F)cc3)cc21`, the Ratio IC50 in the series filed under Homo sapiens turned out to be 16. Also, the values for the pIC50 in series [1] and in [2] were 7.17 and 5.97, respectively.

With `O=C1OCc2ccc(OCc3ccc(F)cc3)cc21`, the Ratio IC50 in the series filed under Homo sapiens is 84. In addition, the pIC50 in [1] is 8.19; in series [2], 6.27.

Regarding `O=C1OCc2ccc(OCc3ccc(C(F)(F)F)cc3)cc21`, the “inhibition (INH)” value in series [11] is given as “Active”. Further, the negative-log Ki (pKi) was 9.34 in [12], 9.22 in [13] and 9.15 in [14]. The Activity is recorded as 14% in [15] and 68% in [16]. Besides, the Ratio IC50 in the series listed under Homo sapiens came out at 214. Further, the pIC50 is 8.85 in series [1] and 6.52 in series [2].

On to `O=C1OCc2ccc(OCCc3ccccc3)cc21`, for which the Ratio IC50 in the series listed under Homo sapiens was 68. Further, the figures for the pIC50 in series [1] and in series [2] were 7.33 and 5.49, respectively.

In general, pIC50 refers to −log10 of the IC50, conventionally taken in molar units. Usually pKi stands for −log10 of the Ki, conventionally taken in molar units.

Values taken from ChEMBL document CHEMBL2390879, “Inhibition of monoamine oxidase by phthalide analogues” (Bioorg Med Chem Lett, 2013).
